From ChEMBL document CHEMBL2321767, “Synthesis and anticonvulsant activity of bioisosteres of trimethadione, N-derivative-1,2,3-oxathiazolidine-4-one-2,2-dioxides from α-hydroxyamides” (Bioorg Med Chem, 2013)
Calls of active or inactive are those of the source.

Experiments:
Mus musculus [1] = assay: Anticonvulsant activity in ip dosed Swiss albino mouse assessed as time of maximal protection against maximal electric shock-induced tonic-clonic seizures; format: functional
Outline: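 Ip-dosed male Swiss albino mice (vehicle 30% PEG 400/10% water) tested in the MES test (ear-clip electroshock, endpoint abolition of hind-limb tonic extension) at several times after dosing. The maximal time effect is the time of peak protection.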

Mus musculus [2] = assay: Anticonvulsant activity in ip dosed Swiss albino mouse assessed as protection against maximal electric shock-induced tonic-clonic seizures measured up to 4 hrs; format: functional
Outline: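 Male Swiss albino mice given test substances ip in 30% PEG 400/10% water. Various doses, each group of six mice, tested by MES at the maximal time effect. Protection means no hind-limb tonic extension after ear-clip electroshock. ED50 and 95% confidence intervals computed by the Litchfield–Wilcoxon method.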

Mus musculus [3] = assay: Anticonvulsant activity in Swiss albino mouse assessed as protection against scPTZ-induced tonic-clonic seizures at 100 mg/kg, ip measured after 0.5 hrs relative to control; format: functional, organism-based; parameters: dose 100 mg/kg
Outline: (§1)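 Adult male Swiss albino mice (18–25 g) given test substance ip at 30 or 100 mg/kg in 30% PEG 400/10% water. At 0.5 or 4 h, PTZ 85 mg/kg sc (0.5% in 0.9% saline) into the posterior midline. Mice observed 30 min. Protection means no threshold seizure, i.e. no clonic spasm lasting ≥5 s. Scored as protected/tested, 2 mice per group.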

Mus musculus [4] = assay: Anticonvulsant activity in Swiss albino mouse assessed as protection against maximal electric shock-induced tonic-clonic seizures at 30 mg/kg, ip measured after 4 hrs relative to control; format: functional
Outline: (§2)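 Adult male Swiss albino mice (18–25 g) dosed ip with 30 or 100 mg/kg in 30% PEG 400/10% water, 0.01 mL/g. MES tested 0.5 and 4 h later: electroshock via ear clips. Protection means no hind-limb tonic extension. Result reported as mice protected out of mice tested (3 per group).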

Mus musculus [5] = assay: Anticonvulsant activity in Swiss albino mouse assessed as protection against scPTZ-induced tonic-clonic seizures at 30 mg/kg, ip measured after 4 hrs relative to control; format: functional, organism-based; parameters: dose 30 mg/kg; outline: as §1
Mus musculus [6] = assay: Neurotoxicity against Swiss albino mouse at 100 mg/kg, ip measured after 4 hrs by rotarod test; format: toxicity, organism-based; parameters: dose 100 mg/kg, route intraperitoneal; settings: in vivo
Outline: (§3)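 Male Swiss albino mice (18–25 g) dosed ip at 30 or 100 mg/kg in 30% PEG 400/10% water. Minimal neurotoxicity checked on the rotarod 0.5 and 4 h after dosing, as failure to keep balance on the rotating rod. Reported as affected/tested, 5 mice per group.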

Mus musculus [7] = assay: Neurotoxicity against Swiss albino mouse at 30 mg/kg, ip measured after 4 hrs by rotarod test; format: toxicity, organism-based; parameters: dose 30 mg/kg, route intraperitoneal; settings: in vivo; outline: as §3
Mus musculus [8] = assay: Neurotoxicity against Swiss albino mouse at 100 mg/kg, ip measured after 0.5 hrs by rotarod test; format: toxicity, organism-based; parameters: dose 100 mg/kg, route intraperitoneal; settings: in vivo; outline: as §3
Mus musculus [9] = assay: Neurotoxicity against Swiss albino mouse at 30 mg/kg, ip measured after 0.5 hrs by rotarod test; format: toxicity, organism-based; parameters: dose 30 mg/kg, route intraperitoneal; settings: in vivo; outline: as §3
Mus musculus [10] = assay: Anticonvulsant activity in Swiss albino mouse assessed as protection against maximal electric shock-induced tonic-clonic seizures at 30 mg/kg, ip measured after 0.5 hrs relative to control; format: functional, organism-based; parameters: dose 30 mg/kg; outline: as §2
Mus musculus [11] = assay: Toxicity against Swiss albino mouse assessed as mortality at 30 to 100 mg/kg, ip; format: organism-based; parameters: dose 30-100 mg/kg, route intraperitoneal; settings: in vivo
Outline: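 Adult male Swiss albino mice (18–25 g; 12 h light/dark cycle, free food and water) were dosed ip at 30 and 100 mg/kg in 30% PEG 400 and 10% water, 0.01 mL/g body weight. Testing was at 0.5 and 4 h in the MES, scPTZ and RotoRod assays, with deaths recorded during these assays.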

Mus musculus [12] = assay: Anticonvulsant activity in Swiss albino mouse assessed as protection against maximal electric shock-induced tonic-clonic seizures at 100 mg/kg, ip measured after 0.5 hrs relative to control; format: functional; outline: as §2
Mus musculus [13] = assay: Anticonvulsant activity in Swiss albino mouse assessed as protection against scPTZ-induced tonic-clonic seizures at 100 mg/kg, ip measured after 4 hrs relative to control; format: functional, organism-based; parameters: dose 100 mg/kg; outline: as §1
Mus musculus [14] = assay: Anticonvulsant activity in Swiss albino mouse assessed as protection against maximal electric shock-induced tonic-clonic seizures at 100 mg/kg, ip measured after 4 hrs relative to control; format: functional, organism-based; parameters: dose 100 mg/kg; outline: as §2
Mus musculus [15] = assay: Anticonvulsant activity in Swiss albino mouse assessed as protection against scPTZ-induced tonic-clonic seizures at 30 mg/kg, ip measured after 0.5 hrs relative to control; format: functional, organism-based; parameters: dose 30 mg/kg; outline: as §1
Mus musculus [16] = organism: Mus musculus; assay: Ratio of valproic acid ED50 to compound ED50 for protection against maximal electric shock-induced tonic-clonic seizures in Swiss albino mouse; format: functional
Mus musculus [17] = organism: Mus musculus; assay: Ratio of trimathadione ED50 to compound ED50 for protection against maximal electric shock-induced tonic-clonic seizures in Swiss albino mouse; format: functional
Mus musculus [18] = organism: Mus musculus; assay: Ratio of phenytoin ED50 to compound ED50 for protection against maximal electric shock-induced tonic-clonic seizures in Swiss albino mouse; format: functional

SMILES | Time (Mus musculus [1]) | ED50 (Mus musculus [2]) | Activity (Mus musculus [3]) | Activity (Mus musculus [4]; route intraperitoneal) | Activity (Mus musculus [5]) | Activity (Mus musculus [6]) | Activity (Mus musculus [7]) | Activity (Mus musculus [8]) | Activity (Mus musculus [9]) | Activity (Mus musculus [10]) | Activity (Mus musculus [11]) | Activity (Mus musculus [12]; route intraperitoneal) | Activity (Mus musculus [13]) | Activity (Mus musculus [14]) | Activity (Mus musculus [15]) | Ratio ED50 (Mus musculus [16]) | Ratio ED50 (Mus musculus [17]) | Activity (Mus musculus [12]) | Activity (Mus musculus [4]) | Ratio ED50 (Mus musculus [18])
O=C1NC(=O)C(c2ccccc2)(c2ccccc2)N1 [PHENYTOIN] | 1 h | 5.54 mg/kg | – | – | – | – | – | – | – | – | – | – | – | – | – | – | – | – | – | –
CC(C)(O)C(=O)NC1CCCCC1 | 0.5 h | 25.2 mg/kg | inactive | 100% | inactive | Non-toxic | Non-toxic | Non-toxic | Non-toxic | Active | Non-toxic | 100% | inactive | Active | inactive | – | – | – | – | –
CC1(C)OS(=O)(=O)N(Cc2ccccc2)C1=O | 4 h | 15.1 mg/kg | Active | 100% | inactive | Non-toxic | Non-toxic | Non-toxic | Non-toxic | Active | Non-toxic | – | inactive | Active | inactive | 19 | 40 | Active | – | –
CC(C)(O)C(=O)NCc1ccccc1 | 0.25 h | 9.1 mg/kg | Active | – | inactive | Non-toxic | Non-toxic | Non-toxic | Non-toxic | Active | Non-toxic | 100% | Active | inactive | Active | 30 | – | – | Active | –
CCCCNC(=O)C(C)(C)O | 6 h | 44.6 mg/kg | inactive | – | Active | Non-toxic | Non-toxic | Non-toxic | Non-toxic | inactive | Non-toxic | 100% | Active | Active | Active | – | – | – | Active | –
CN1C(=O)OC(C)(C)C1=O [TRIMETHADIONE] | 0.5 h | 627 mg/kg | – | – | – | – | – | – | – | – | – | – | – | – | – | – | – | – | – | –
CC1(C)OS(=O)(=O)N(CCc2ccccc2)C1=O | 2 h | 91.1 mg/kg | Active | – | inactive | Non-toxic | Non-toxic | Non-toxic | Non-toxic | Active | Non-toxic | – | Active | Active | Active | – | – | Active | Active | –
CCCN1C(=O)C(C)(C)OS1(=O)=O | – | – | inactive | – | inactive | Non-toxic | Non-toxic | Non-toxic | Non-toxic | Active | Non-toxic | – | inactive | Active | inactive | – | – | Active | inactive | –
CCCCNC(=O)C(O)(c1ccccc1)c1ccccc1 | – | – | inactive | 100% | inactive | Non-toxic | Non-toxic | Non-toxic | Non-toxic | Active | Non-toxic | 100% | inactive | Active | inactive | – | – | – | – | –
CCCCN1C(=O)C(C)(C)OS1(=O)=O | 2 h | 0.06 mg/kg | inactive | – | Active | Non-toxic | Non-toxic | Non-toxic | Non-toxic | Active | Non-toxic | – | Active | Active | Active | 4700 | 10000 | inactive | Active | 90
CCCNC(=O)C(C)(C)O | – | – | inactive | 100% | inactive | Non-toxic | Non-toxic | Non-toxic | Non-toxic | Active | Non-toxic | – | inactive | inactive | inactive | – | – | Active | – | –
CC(C)(O)C(=O)NCCc1ccccc1 | 1 h | 53.9 mg/kg | Active | – | inactive | Non-toxic | Non-toxic | Non-toxic | Non-toxic | Active | Non-toxic | 100% | Active | Active | inactive | – | – | – | Active | –
